Measured values from ChEMBL document CHEMBL1150161, “New taxane diterpenoids from the leaves and twigs of Taxus sumatrana” (J Nat Prod, 2002).
Converted amounts (≈) assume the structure as drawn.

Key:
KB = experiment: Cytotoxicity against human KB cells after 72 hrs by methylene blue assay; format: functional, cell-based
In short: (§1)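 Cells kept in RPMI-1640 at 37 °C under 5% CO2, seeded at 2880 cells/well and left 3 h before sample or standard drug was added. Samples prepared at 1, 10, 40 and 100 µg/mL (stock, not final). Incubated 37 °C for 3 days. Cells then fixed in 10% formaldehyde/0.9% saline, stained with methylene blue in borate buffer, and eluted with EtOH–0.1 M HCl (1:1). Read at A650. IC50 is the concentration giving 50% absorbance reduction versus untreated cells.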

[1] = Cytotoxicity against human HEPA 59T/VGH cells after 72 hrs by methylene blue assay; format: functional, cell-based; in short: as §1

## CC(=O)O[C@H]1C[C@H]2OC[C@@]2(OC(C)=O)[C@H]2[C@H](OC(C)=O)[C@]3(C(C)(C)O)C[C@H](OC(=O)c4ccccc4)C(C)=C3[C@@H](OC(=O)c3ccccc3)[C@H](OC(C)=O)[C@]12C
KB
  IC50: 9.69 µg/mL (≈ 12.5 µM)
[1]
  IC50: > 20 µg/mL

## CC(=O)O[C@@]12CO[C@@H]1C[C@H](O)[C@]1(C)[C@@H]2[C@H](OC(=O)c2ccccc2)[C@]23C[C@H](O)C(C)=C2[C@@]1(O)C(=O)OC3(C)C [WALLIFOLIOL]
KB
  IC50: 0.56 µg/mL (≈ 1.03 µM)
[1]
  IC50: 0.1 µg/mL (≈ 0.184 µM)

## CC(=O)O[C@H]1C[C@]2(C(C)(C)O)C(=C1C)[C@@H](OC(C)=O)[C@H](OC(C)=O)[C@@]1(C)[C@@H](OC(C)=O)C[C@H]3OC[C@@]3(OC(C)=O)[C@H]1[C@@H]2OC(C)=O
KB
  IC50: 4.92 µg/mL (≈ 7.54 µM)
[1]
  IC50: 6.02 µg/mL (≈ 9.22 µM)

## CC(=O)O[C@H]1C[C@@]23C(=C1C)[C@@](O)(C(=O)OC2(C)C)[C@@]1(C)[C@H]([C@@H]3OC(=O)c2ccccc2)[C@]2(OC(C)=O)CO[C@@H]2C[C@@H]1O
KB
  IC50: 2.91 µg/mL (≈ 4.98 µM)
[1]
  IC50: 13.9 µg/mL (≈ 23.8 µM)

## C=C1[C@@H](O)C[C@H](OC(C)=O)[C@]2(C)[C@@H](OC(C)=O)[C@H](OC(C)=O)C3=C(C)C(=O)C[C@@H]([C@@H](OC(C)=O)[C@H]12)C3(C)C [TAXUSPINE F]
KB
  IC50: 16.9 µg/mL (≈ 31.6 µM)
[1]
  IC50: 3.31 µg/mL (≈ 6.19 µM)

## CC(=O)O[C@@]12CO[C@@H]1C[C@H](OC(=O)c1ccccc1)[C@]1(C)[C@@H]2[C@H](OC(=O)c2ccccc2)[C@]23C[C@H](OC(=O)c4ccccc4)C(C)=C2[C@@]1(O)C(=O)OC3(C)C
KB
  IC50: 15.4 µg/mL (≈ 20.6 µM)
[1]
  IC50: 4.83 µg/mL (≈ 6.43 µM)

## CC(=O)O[C@H]1C[C@@]23C(=C1C)[C@@](O)(C(=O)OC2(C)C)[C@]1(C)[C@@H](OC(C)=O)C[C@H]2OC[C@@]2(OC(C)=O)[C@H]1[C@@H]3OC(=O)c1ccccc1
KB
  IC50: 8.96 µg/mL (≈ 14.3 µM)
[1]
  IC50: 3.09 µg/mL (≈ 4.93 µM)

## CC(=O)O[C@H]1C2[C@@](C)([C@@H](O)C[C@H]3OC[C@@]23OC(C)=O)[C@@H](O)[C@H](O)C2=C(C)[C@@H](O)C[C@]21C(C)(C)O (some centres not stated) [TAXUMAIROL Q]
KB
  IC50: 16.2 µg/mL (≈ 33.5 µM)
[1]
  IC50: 14.5 µg/mL (≈ 30 µM)

## CO[C@@]12[C@H](COC(N)=O)C3=C(C(=O)C(C)=C(N)C3=O)N1C[C@@H]1N[C@@H]12 [MITOMYCIN]
KB
  IC50: 0.01 µg/mL (≈ 0.0299 µM)
[1]
  IC50: 0.01 µg/mL (≈ 0.0299 µM)

## CC(=O)O[C@H]1C(=O)[C@@]2(C)[C@H]([C@H](OC(=O)c3ccccc3)[C@]3(O)C[C@H](OC(=O)[C@H](O)[C@@H](NC(=O)c4ccccc4)c4ccccc4)C(C)=C1C3(C)C)[C@]1(OC(C)=O)CO[C@@H]1C[C@@H]2O [PACLITAXEL]
KB
  IC50: 0.001 µg/mL (≈ 0.00117 µM)
[1]
  IC50: 0.001 µg/mL (≈ 0.00117 µM)

## CC(=O)O[C@H]1C[C@@]2(O)[C@H]3OC[C@]4(O)[C@@H](OC(C)=O)C[C@H](OC(=O)c5ccccc5)[C@](C)([C@H]34)[C@@H](OC(=O)c3ccccc3)[C@H](OC(C)=O)C(=C1C)C2(C)C
KB
  IC50: 12.8 µg/mL (≈ 17.4 µM)
[1]
  IC50: 7.02 µg/mL (≈ 9.55 µM)
